Where a SMILES comes first, the peptide text is derived from it. Bridges are numbered along the chain shown (N, C = ends). Roman numbers before positions name the chains, in order. The star is where a group is joined. X1 = O=C(Cn1cc(CCCC(=O)*)nn1)NC(COCc1cn(CCO[C@H]2O[C@H](CO)[C@@H](O)[C@H](O)[C@@H]2O)nn1)(COCc1cn(CCO[C@H]2O[C@H](CO)[C@@H](O)[C@H](O)[C@@H]2O)nn1)COCc1cn(CCO[C@H]2O[C@H](CO)[C@@H](O)[C@H](O)[C@@H]2O)nn1

The test system of one data set is RAW264.7 cells. Description: Cell viability. The data set is classed as cell-based. The conditions noted are these: 50 μM, 24 hours, CCK-8; n = 3. In outline:
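Cells were seeded at 5 × 10⁴ per well in RPMI 1640 and cultured overnight at 37°C, 5% CO₂. Test compound was added at 10, 20, 50, 100, 200 or 500 µM for 24 h, then CCK-8 for 2 h at 37°C. Absorbance was read at 450 nm against a 690 nm reference. Viability = (A_s − A_b)/(A_c − A_b) × 100% versus saline-treated wells. Run in triplicate.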

Data set [1] in a line: Secondary structure by CD and FTIR. The data set is classed as physicochemical. Conditions: CD: 10 μM, deionized water, 25°C, 1 hour; FTIR: 100 μM, distilled water, 60 min. The method, boiled down: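 For CD, test compound (10 µM) was dissolved in deionized water at 25°C for 1 h and scanned at 500 nm/min with 0.5 nm resolution, with solvent background subtracted. For FTIR, samples were freshly prepared at 100 µM in distilled water for 60 min, dried on calcium fluoride tablets and recorded.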

Another data set relates to MB49-Luc tumor. Description: Antitumor efficiency in MB49-Luc tumor-bearing mice. The format is in vivo, mouse. The conditions noted are these: 500 μM, 100 μl, five doses.
Data set [2] relates to pErk and pAkt in tumor tissues. Description: Immunohistochemistry of pErk and pAkt in EJ tumor tissues. The data set is classed as in vivo, mouse. Conditions: EJ xenograft, versus saline.
The subject of the next data set is NF-κB in RAW264.7 cells. As to the kind of experiment: Western blot of NF-κB phosphorylation in RAW264.7 cells. Conditions: 50 μM, 24 hours; compared with mannose. The format is cell-based. (A western blot detects proteins with antibodies after separation by electrophoresis.)
The target of a further data set is CD206 (Homo sapiens, UniProt P22897). Description: Microscale thermophoresis binding to CD206. Conditions: Kd 3.48 μM versus mannose ~1000 μM.
Chain of CD206 (P22897 19-1456, species assumed): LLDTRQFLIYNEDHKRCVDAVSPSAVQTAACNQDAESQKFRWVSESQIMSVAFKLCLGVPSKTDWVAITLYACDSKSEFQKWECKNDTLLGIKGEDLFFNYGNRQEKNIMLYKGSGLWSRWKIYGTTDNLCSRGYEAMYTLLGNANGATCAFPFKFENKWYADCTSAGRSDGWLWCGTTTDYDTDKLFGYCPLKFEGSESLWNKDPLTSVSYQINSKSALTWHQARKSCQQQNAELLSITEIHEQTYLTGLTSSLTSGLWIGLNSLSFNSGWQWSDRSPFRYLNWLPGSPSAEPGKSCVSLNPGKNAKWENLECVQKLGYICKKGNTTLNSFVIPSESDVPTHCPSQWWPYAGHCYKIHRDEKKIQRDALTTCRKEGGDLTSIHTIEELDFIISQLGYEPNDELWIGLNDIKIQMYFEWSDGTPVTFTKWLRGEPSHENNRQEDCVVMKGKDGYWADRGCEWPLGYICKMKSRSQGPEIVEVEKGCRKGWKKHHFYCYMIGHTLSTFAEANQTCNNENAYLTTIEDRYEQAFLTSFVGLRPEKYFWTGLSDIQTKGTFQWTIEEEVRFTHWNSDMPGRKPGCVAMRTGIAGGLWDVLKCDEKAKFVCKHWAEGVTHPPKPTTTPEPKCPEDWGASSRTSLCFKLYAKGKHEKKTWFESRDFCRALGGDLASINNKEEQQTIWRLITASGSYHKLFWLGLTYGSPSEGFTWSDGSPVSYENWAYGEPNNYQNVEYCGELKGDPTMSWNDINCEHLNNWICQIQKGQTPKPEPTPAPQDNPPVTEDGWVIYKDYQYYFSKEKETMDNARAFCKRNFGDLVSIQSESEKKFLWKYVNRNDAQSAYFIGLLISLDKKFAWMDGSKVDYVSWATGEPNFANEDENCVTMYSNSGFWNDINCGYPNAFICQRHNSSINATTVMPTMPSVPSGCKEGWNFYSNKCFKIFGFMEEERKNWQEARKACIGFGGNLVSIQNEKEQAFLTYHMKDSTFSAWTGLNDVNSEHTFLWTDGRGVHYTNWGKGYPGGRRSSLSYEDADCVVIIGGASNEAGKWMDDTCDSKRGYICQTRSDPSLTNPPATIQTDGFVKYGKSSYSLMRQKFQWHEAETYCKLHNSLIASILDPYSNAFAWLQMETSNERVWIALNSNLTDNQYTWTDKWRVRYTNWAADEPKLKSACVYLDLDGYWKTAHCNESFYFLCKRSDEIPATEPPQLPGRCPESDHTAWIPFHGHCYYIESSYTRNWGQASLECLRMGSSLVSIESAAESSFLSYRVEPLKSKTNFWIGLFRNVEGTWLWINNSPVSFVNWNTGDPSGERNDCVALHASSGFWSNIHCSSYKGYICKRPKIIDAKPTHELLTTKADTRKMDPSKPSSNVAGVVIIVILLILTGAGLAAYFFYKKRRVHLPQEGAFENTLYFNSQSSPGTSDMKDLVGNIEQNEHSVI

Consider `CC(C)C[C@H](NC(=O)[C@H](Cc1ccc(O)cc1)NC(=O)CNC(=O)[C@H](CC(C)C)NC(=O)[C@@H]1CCCN1C(=O)CCCc1cn(CC(=O)NC(COCc2cn(CCO[C@H]3O[C@H](CO)[C@@H](O)[C@H](O)[C@@H]3O)nn2)(COCc2cn(CCO[C@H]3O[C@H](CO)[C@@H](O)[C@H](O)[C@@H]3O)nn2)COCc2cn(CCO[C@H]3O[C@H](CO)[C@@H](O)[C@H](O)[C@@H]3O)nn2)nn1)C(=O)NCC(=O)NCCCC[C@H](NC(=O)[C@H](CCCCN)NC(=O)[C@H](CC(=O)O)NC(=O)[C@@H]1CCCN1C(=O)[C@H](CCCNC(=N)N)NC(=O)[C@H](Cc1c[nH]cn1)NC(=O)[C@H](Cc1c[nH]c2ccccc12)NC(=O)[C@H](CO)NC(=O)[C@H](C)NC(=O)CNC(=O)[C@@H](N)CC(C)C)C(=O)N[C@@H](CC(C)C)C(=O)N[C@H](C(=O)N[C@@H](Cc1ccccc1)C(=O)N[C@@H](Cc1ccccc1)C(=O)N[C@@H](C)C(=O)N[C@@H](CCC(=O)O)C(=O)N[C@@H](CS)C(=O)NCC(=O)O)C(C)C` [bsGP] (I: H-LGASWHRPDKKLVFFAECG-OH / II: X1-PLGYLG; amide I:11-II:C; N-terminus and C-terminus assumed), for which the “effect on viability of RAW264.7 cells” value in the data set on RAW264.7 cells was “no substantial impact”. Besides, the secondary structure result in data set [1] is “random coil structure”. For the same compound, the “body weight loss, MB49-Luc” value in the data set on MB49-Luc tumor is reported as “no obvious loss of body weight”. In addition, the “phosphorylation levels of Erk and Akt in tumor tissues” value in data set [2] is on record as “strongly inhibited”. The “NF-κB phosphorylation in RAW264.7 cells” value with NF-κB in RAW264.7 cells is recorded as “effectively activated”. At CD206, the “affinity relative to mannose” value is “about 300 fold”.
